Tests used:
[1] = target: T1, Receptor-type tyrosine-protein kinase FLT3 (Homo sapiens, UniProt P36888); test: Inhibition of GST-tagged FLT3 by ELISA
T1 sequence (P36888 whole entry): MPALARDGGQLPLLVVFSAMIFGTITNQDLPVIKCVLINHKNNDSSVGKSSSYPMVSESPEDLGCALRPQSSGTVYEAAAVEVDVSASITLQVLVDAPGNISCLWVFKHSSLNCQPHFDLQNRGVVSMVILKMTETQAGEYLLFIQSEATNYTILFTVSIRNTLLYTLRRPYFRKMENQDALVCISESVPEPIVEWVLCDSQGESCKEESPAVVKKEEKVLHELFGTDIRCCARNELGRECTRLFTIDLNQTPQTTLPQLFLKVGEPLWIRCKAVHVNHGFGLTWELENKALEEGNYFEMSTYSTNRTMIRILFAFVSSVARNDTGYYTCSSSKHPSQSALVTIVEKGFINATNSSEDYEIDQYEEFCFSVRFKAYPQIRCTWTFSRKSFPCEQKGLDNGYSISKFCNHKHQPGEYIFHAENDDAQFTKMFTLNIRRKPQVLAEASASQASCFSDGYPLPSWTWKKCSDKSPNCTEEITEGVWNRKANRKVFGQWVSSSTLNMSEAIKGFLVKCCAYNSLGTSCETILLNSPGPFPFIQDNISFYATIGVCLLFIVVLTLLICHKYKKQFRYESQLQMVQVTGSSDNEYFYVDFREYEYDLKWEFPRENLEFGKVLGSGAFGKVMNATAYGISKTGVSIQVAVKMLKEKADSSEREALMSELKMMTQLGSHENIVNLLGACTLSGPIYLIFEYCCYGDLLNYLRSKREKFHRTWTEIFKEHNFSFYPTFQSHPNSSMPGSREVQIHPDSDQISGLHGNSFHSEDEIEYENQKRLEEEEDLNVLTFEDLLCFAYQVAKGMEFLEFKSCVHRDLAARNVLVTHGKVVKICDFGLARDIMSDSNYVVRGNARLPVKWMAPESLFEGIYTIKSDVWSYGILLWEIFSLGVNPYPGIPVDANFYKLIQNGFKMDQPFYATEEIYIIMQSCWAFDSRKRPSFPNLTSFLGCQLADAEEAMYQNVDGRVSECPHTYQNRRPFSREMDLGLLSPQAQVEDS

Liver microsomes = test: Metabolic stability in human liver microsomes assessed as intrinsic clearance; format: ADME, Microsome
Procedure, shortened: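 Pooled human liver microsomes (0.2 mg protein/mL) with test compound at 0.1 or 1 μmol/L, 5 mmol/L NADPH, 100 mmol/L phosphate buffer pH 7.4, 6 mmol/L MgCl2 and 0.1 mmol/L EDTA. Cosolvent was DMSO (0.01 or 0.001 vol%) or methanol (1 vol%). Incubated at 37 °C for a fixed time, n = 1 or 2. Stopped with CH3CN containing internal standard and analysed by LC-MS or LC-MS/MS. Intrinsic clearance calculated from percent remaining.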

MOLM-13 [2] = test: Antiproliferative activity against human MOLM13 cells after 72 hrs by WST-1 assay; format: functional; details: MOLM-13, 72 h
Procedure, shortened: (§1)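 Cells kept in RPMI1640 with 10% heat-inactivated FBS, 1% penicillin and 1% streptomycin, seeded in 96-well plates and exposed to test compounds for 72 h. Viability read with WST-1 reagent. GI50 is the mean ± SEM of three experiments.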

MOLM-13 [3] = test: Antitumor activity against human MOLM13 cells xenografted in SCID mouse assessed as minimal tumor volume ratio at 50 mg/kg, po bid treated for 5 days measured after 7 days relative to control; format: functional
Procedure, shortened: (§2)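 SCID mice bearing subcutaneous MOLM-13 xenografts, 5 per group, dosed orally b.i.d. for 5 days. […] is the mean tumour volume ratio, treated to control. Regression is the mean tumour volume relative to the initial volume on day 0. Mortality and body weight were also recorded.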

[4] = Antiproliferative activity against human HMC1 cells expressing FLT-D835Y mutant after 72 hrs by WST-1 assay; format: functional; details: HMC1, 72 h; procedure, shortened: as §1
[5] = Antiproliferative activity against human ML1 cells after 72 hrs by WST-1 assay; format: functional; details: ML1, 72 h; procedure, shortened: as §1
Mus musculus [6] = test: Toxicity to human MOLM13 cells xenografted SCID mouse assessed as body weight loss at 200 mg/kg, po bid after 5 days; format: organism-based, MOLM-13; parameters: dose 200 mg/kg, route oral; details: in vivo, 120 h; procedure, shortened: as §2
Mus musculus [7] = test: Toxicity to human MOLM13 cells xenografted SCID mouse assessed as mortality at 50 mg/kg, po bid after 5 days; format: organism-based, MOLM-13; parameters: dose 50 mg/kg, route oral; details: in vivo, 120 h
Procedure, shortened: (§3)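 MOLM-13 cells implanted subcutaneously in SCID mice. Compound given orally twice daily for 5 days at 50, 100 or 200 mg/kg, alongside an untreated control group. Mortality was scored per dose group, together with tumor volume as treated/control ratio and relative to day-0 volume.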

[8] = Antiproliferative activity against human HMC1 cells expressing FLT3-delta599 mutant after 72 hrs by WST-1 assay; format: functional; details: HMC1, 72 h; procedure, shortened: as §1
MOLM-13 [9] = test: Antitumor activity against human MOLM13 cells xenografted in SCID mouse assessed as minimal regressive tumor volume ratio at 50 mg/kg, po bid treated for 5 days measured after 7 days relative to control; format: functional; procedure, shortened: as §2
MOLM-13 [10] = test: Antitumor activity against human MOLM13 cells xenografted in SCID mouse assessed as minimal tumor volume ratio at 100 mg/kg, po bid treated for 5 days measured after 7 days relative to control; format: functional; procedure, shortened: as §2
Mus musculus [11] = test: Toxicity to human MOLM13 cells xenografted SCID mouse assessed as mortality at 100 mg/kg, po bid after 5 days; format: organism-based, MOLM-13; parameters: dose 100 mg/kg, route oral; details: in vivo, 120 h; procedure, shortened: as §3
MOLM-13 [12] = test: Antitumor activity against human MOLM13 cells xenografted in po dosed SCID mouse assessed as regression tumor volume ratio administered bid for 5 days; format: functional, organism-based; procedure, shortened: as §2
MOLM-13 [13] = test: Antitumor activity against human MOLM13 cells xenografted in po dosed SCID mouse assessed as tumor volume ratio administered bid for 5 days; format: functional, organism-based; procedure, shortened: as §2
MOLM-13 [14] = test: Antitumor activity against human MOLM13 cells xenografted in SCID mouse assessed as minimal regressive tumor volume ratio at 100 mg/kg, po bid treated for 5 days measured after 7 days relative to control; format: functional; procedure, shortened: as §2

SMILES	clearance (Liver microsomes) [mL/min/kg]	GI50 (MOLM-13 [2]) [µM]	also measured
CCCNc1nc(NCCc2cccs2)ncc1-c1nnc(C)o1			IC50 [1]: 0.373 µM
c1ccc(Nc2nc(NCCc3ccncc3)ncc2-c2nnc(CN3CCNCC3)o2)cc1	38.3	0.074	
CN1CCN(Cc2nnc(-c3cnc(NCCc4ccncc4)nc3NCC3CC3)o2)CC1	86.7	0.052	
CCCNc1nc(NCCc2ccncc2)ncc1-c1nnc(CN2C[C@@H](C)N[C@@H](C)C2)o1	115	0.043	
Oc1ccc(CCNc2ncc(-c3nnc(C4CC4)o3)c(Nc3ccccc3)n2)cc1	85	0.044	
CNc1nc(NCCc2ccncc2)ncc1-c1nnc(CN2CCN(C)CC2)o1	1.67	0.262	
OCCNc1nc(NCCc2ccncc2)ncc1-c1nnc(C2CC2)o1	20	0.123	IC50 [1]: 0.063 µM
CCNc1nc(NCCc2ccncc2)ncc1-c1nnc(CN2CCN(C)CC2)o1	45	0.102	T/C (MOLM-13 [3]): 0.24; GI50 [4]: 0.063 µM; GI50 [5]: > 10 µM; Activity (Mus musculus [6]): Non-toxic; Activity (Mus musculus [7]): Non-toxic; GI50 [8]: 0.114 µM
N#Cc1cc(CCNc2ncc(-c3nnc(C4CC4)o3)c(Nc3ccccc3)n2)ccn1		10	
Oc1ccc(Nc2nc(NCCc3ccncc3)ncc2-c2nnc(C3CC3)o2)cc1		0.0032	IC50 [1]: 0.0048 µM
FCCCNc1nc(NCCc2ccncc2)ncc1-c1nnc(CN2CCNCC2)o1	1.67	0.099	
CCCOc1nc(NCCc2ccncc2)ncc1-c1nnc(CN2CCN(C)CC2)o1	11.7	0.308	
CCCNc1nc(NCCc2ccncc2)ncc1-c1nnc(CN(C)C)o1	183	0.073	T/C (MOLM-13 [3]): 0.45; Activity (Mus musculus [7]): Non-toxic
CCCNc1nc(NCCc2ccncc2)ncc1-c1nnc(CN2CCN(C)CC2)o1	81.7	0.019	GI50 [4]: 0.031 µM; GI50 [5]: > 10 µM; Activity (Mus musculus [6]): Non-toxic; Activity (Mus musculus [7]): Non-toxic; GI50 [8]: 0.037 µM
CCOc1nc(NCCc2ccncc2)ncc1-c1nnc(C2CC2)o1	23.3	0.263	IC50 [1]: 0.08 µM
c1ccc(Nc2nc(NCCc3ccncn3)ncc2-c2nnc(C3CC3)o2)cc1	73.3	0.775	
Oc1cccc(Nc2nc(NCCc3ccncc3)ncc2-c2nnc(C3CC3)o2)c1	267	0.01	IC50 [1]: 0.034 µM
CCCNc1nc(NCCc2ccncc2)ncc1-c1nnc(CO)o1	35	0.056	GI50 [4]: 0.116 µM; GI50 [5]: 5.96 µM; GI50 [8]: 0.076 µM

SMILES	clearance (Liver microsomes) [mL/min/kg]	GI50 (MOLM-13 [2]) [µM]	also measured
COc1cc(CCNc2ncc(-c3nnc(C4CC4)o3)c(Nc3ccccc3)n2)ccn1		0.999	
CCNc1nc(NCCc2ccncc2)ncc1-c1nnc(CN2C[C@@H](C)N[C@@H](C)C2)o1	13.3	0.094	T/C (MOLM-13 [3]): 0.2; Ratio (MOLM-13 [9]): 1.39; GI50 [4]: 0.048 µM; GI50 [5]: > 10 µM; T/C (MOLM-13 [10]): 0.014; Activity (Mus musculus [6]): Non-toxic; Activity (Mus musculus [7]): Non-toxic; GI50 [8]: 0.074 µM; Activity (Mus musculus [11]): Non-toxic; Activity (MOLM-13 [12]): Dose-dependent effect; Activity (MOLM-13 [13]): Dose-dependent effect; Ratio (MOLM-13 [14]): 0.12
CC(C)Nc1nc(NCCc2ccncc2)ncc1-c1nnc(CN2CCNCC2)o1	25	0.049	
CCCNc1nc(NCCc2ccncc2)ncc1-c1nnc(CN2CCN(C(C)=O)CC2)o1	137	0.066	
Nc1ccc(CCNc2ncc(-c3nnc(C4CC4)o3)c(Nc3ccccc3)n2)cc1	68.3	0.287	
CS(=O)(=O)CCNc1nc(NCCc2ccncc2)ncc1-c1nnc(C2CC2)o1		0.588	IC50 [1]: 0.515 µM
CCCNc1nc(NCCc2ccncc2)ncc1-c1nnc(CN2CCOCC2)o1	167	0.043	
CCCNc1nc(NCCc2ccncc2)ncc1-c1nnc(CN2CCN(CCO)CC2)o1	50	0.057	
[O-][n+]1ccc(CCNc2ncc(-c3nnc(C4CC4)o3)c(Nc3ccccc3)n2)cc1	3.33	3.61	
Cc1cc(CCNc2ncc(-c3nnc(C4CC4)o3)c(Nc3ccccc3)n2)ccn1	367	0.137	
CCCNc1nc(NCCc2ccncc2)ncc1-c1nnc(CNCCN(C)C)o1	50	0.078	
c1ccc(Nc2nc(NCCc3ccncc3)ncc2-c2nnc(C3CC3)o2)cc1	317	0.04	IC50 [1]: 0.047 µM
Oc1cc(CCNc2ncc(-c3nnc(C4CC4)o3)c(Nc3ccccc3)n2)ccn1	41.7	0.113	
CCCNc1nc(NCCc2ccncc2)ncc1-c1nnc(CN2CCC(N)CC2)o1	50	0.074	
Cc1ccccc1Nc1nc(NCCc2ccncc2)ncc1-c1nnc(C2CC2)o1	217	0.04	IC50 [1]: 0.134 µM
c1cc(CCNc2ncc(-c3nnc(CN4CCNCC4)o3)c(NC3CCC3)n2)ccn1	105	0.05	
CNc1nc(NCCc2ccncc2)ncc1-c1nnc(C2CC2)o1	20	0.139	IC50 [1]: 0.035 µM
Cc1ccc(Nc2nc(NCCc3ccncc3)ncc2-c2nnc(C3CC3)o2)cc1	183	0.023	IC50 [1]: 0.106 µM

From ChEMBL document CHEMBL1152250, “Novel and orally active 5-(1,3,4-oxadiazol-2-yl)pyrimidine derivatives as selective FLT3 inhibitors” (Bioorg Med Chem Lett, 2008)
